Results published in PubChem BioAssay AID540281 (Sanford-Burnham Center for Chemical Genomics, 2011).
The whole screen tested about 2,500 compounds, of which about 1,500 (60%) were called active.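 The calls were made as follows: active = inhibition of at least 30% at 20 µM; inactive = the rest.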 So high a share suggests a set chosen from earlier hits. Only a selection was taken, and actives are over-represented in it overall.

Each molecule was assayed against Carboxy-terminal domain RNA polymerase II polypeptide A small phosphatase 1 (Homo sapiens) (UniProt Q9GZU7) (assay: Scp-1 phosphatase inhibitors, retest, confirmation, biochemical, colorimetric, single concentration (AID 540281;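 also: plate controls were DMSO with enzyme for no effect and buffer wells lacking enzyme for full effect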)). Conditions: recombinant SCP-1 catalytic domain, phosphate release, malachite green absorbance; at 20 µM; hits give high values.
Carboxy-terminal domain RNA polymerase II polypeptide A small phosphatase 1 (Homo sapiens), sequence (Q9GZU7 76-261 limits assumed): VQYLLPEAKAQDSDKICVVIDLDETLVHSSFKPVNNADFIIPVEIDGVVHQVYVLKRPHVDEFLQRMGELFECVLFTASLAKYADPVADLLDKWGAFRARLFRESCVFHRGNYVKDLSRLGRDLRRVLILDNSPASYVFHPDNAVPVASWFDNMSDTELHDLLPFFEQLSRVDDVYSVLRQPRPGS
In short: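 Material: SCP-1 enzyme, residues 76-261; Times: 45 min phosphatase reaction at RT; Reagent: Phospho-17-mer peptide substrate; Dosing: single 20 µM final compound concentration, 1.0% DMSO; Medium: Acidic Tris acetate with 10 mM MgCl2 and Tween-20, pH 5.5; Technique: absorbance at 630 nm, free phosphate colorimetry.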

Q: Which inhibition does the source give for `O=C(O)CCn1cc(C=C2C(=O)NC(=S)NC2=O)c(-c2cccc(Br)c2)n1` here?
A: Its inhibition is 40% (active).

Q: For `COc1ccccc1N=C1SCCCN1C`, which inhibition is on record?
A: Its inhibition is 81.9% (active).

Q: `O=c1[nH]c(=O)n(CCc2ccc(F)cc2)c(O)c1/C=N/N1CCCCC1` was tested. Which inhibition did it give?
A: Its inhibition is 34.8% (active).
